From ChEMBL document CHEMBL3351721, “Cyclic adenosine 5'-diphosphate ribose analogs without a "southern" ribose inhibit ADP-ribosyl cyclase-hydrolase CD38” (J Med Chem, 2014)

Tests used:
[1] = Retention time of the compound at 1 mM in presence of human CD38 catalytic domain by RP-HPLC method; assay type: physicochemical; details: 1000 µM
How it was run: (§1)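 Human CD38 catalytic domain diluted in 20 mM Tris-HCl pH 8 to 4 mg/mL or 1 μg/mL, added to inhibitor (1 mM final) at room temperature; no-enzyme control run in parallel. At time points, aliquots diluted 20-fold in water and analysed by RP-HPLC: isocratic elution, 1 mL/min, ion-pair buffer 0.17% cetrimide and 45% phosphate buffer (pH 6.4) in MeOH, photodiode array detection 210–350 nm.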

[2] = target: T1, ADP-ribosyl cyclase/cyclic ADP-ribose hydrolase 1 (Homo sapiens, UniProt P28907); test: Drug metabolism assessed as human CD38 catalytic domain-mediated compound hydrolysis by measuring 8-NH2-N9-butyl-IDPR level at 1 mM by RP-HPLC method; assay type: ADME; details: 1000 µM; how it was run: as §1
T1 sequence (P28907 whole entry): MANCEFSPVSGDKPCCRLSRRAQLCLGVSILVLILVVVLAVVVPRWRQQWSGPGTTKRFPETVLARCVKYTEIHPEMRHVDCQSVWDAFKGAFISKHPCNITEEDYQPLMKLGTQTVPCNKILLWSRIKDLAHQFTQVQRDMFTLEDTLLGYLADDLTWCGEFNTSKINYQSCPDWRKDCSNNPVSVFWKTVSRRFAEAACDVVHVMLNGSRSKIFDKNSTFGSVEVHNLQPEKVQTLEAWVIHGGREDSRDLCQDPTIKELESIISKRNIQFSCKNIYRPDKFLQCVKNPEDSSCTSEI

[3] = target: T1, ADP-ribosyl cyclase/cyclic ADP-ribose hydrolase 1; test: Drug metabolism assessed as human CD38 catalytic domain-mediated compound hydrolysis at 1 mM using 1 ug/mL CD38 by RP-HPLC method; assay type: ADME; details: 1000 µM; how it was run: as §1
[4] = target: T1, ADP-ribosyl cyclase/cyclic ADP-ribose hydrolase 1; test: Drug metabolism assessed as human CD38 catalytic domain-mediated compound hydrolysis at 1 mM using 4 mg/mL CD38 by RP-HPLC method; assay type: ADME; details: 1000 µM; how it was run: as §1
[5] = target: T1, ADP-ribosyl cyclase/cyclic ADP-ribose hydrolase 1; test: Inhibition of human CD38 catalytic domain assessed as reduction in cADPR hydrolysis incubated for 10 mins by fluorimetric cycling assay
[6] = target: T1, ADP-ribosyl cyclase/cyclic ADP-ribose hydrolase 1; test: Drug metabolism assessed as human CD38 catalytic domain-mediated compound hydrolysis at 1 mM by RP-HPLC method; assay type: ADME; details: 1000 µM; how it was run: as §1
[7] = Retention time of the compound using 1 mM 8-NH2-N9-butyl-cIDPR in presence of human CD38 catalytic domain by RP-HPLC method; assay type: physicochemical; how it was run: as §1
[8] = target: T1, ADP-ribosyl cyclase/cyclic ADP-ribose hydrolase 1; test: Drug level assessed as human CD38 catalytic domain-mediated compound formation using 1 mM 8-NH2-N9-butyl-cIDPR by RP-HPLC method; assay type: ADME; how it was run: as §1

Drug metabolism [3] | Drug metabolism [4] | Drug metabolism [6] | Structure (SMILES) | other results
metabolite_notdetected | metabolite_detected |  | Nc1nc2c(=O)n3cnc2n1CCCCOP(=O)(O)OP(=O)(O)OC[C@H]1O[C@@H]3[C@H](O)[C@@H]1O | Retention_time [1]: 9.1 min; Drug metabolism [2]: metabolite_detected
metabolite_notdetected | metabolite_detected | metabolite_detected | O=c1c2ncn3c2ncn1[C@@H]1O[C@H](COP(=O)(O)OP(=O)(O)OC[C@H]2O[C@@H]3[C@H](O)[C@@H]2O)[C@@H](O)[C@H]1O | IC50 [5]: 276 µM
 |  | metabolite_detected | O=c1c2ncn3c2ncn1[C@@H]1O[C@H](COP(=O)(O)OP(=O)(O)OCCCC3)[C@@H](O)[C@H]1O | 
 |  | metabolite_detected | O=c1c2nc(Br)n3c2ncn1[C@@H]1O[C@H](COP(=O)(O)OP(=O)(O)OCCCC3)[C@@H](O)[C@H]1O | 
 |  |  | Nc1nc2c(=O)[nH]cnc2n1CCCCOP(=O)(O)OP(=O)(O)OC[C@H]1OC(O)[C@H](O)[C@@H]1O (some centres not stated) | Retention_time [7]: 10.6 min; Drug metabolism [8]: metabolite_detected
